Compound activity deposited in PubChem by several laboratories.
Hsp70 act: switches on Hsp70 transcription. HeLa Hsp70 promoter luciferase reporter, luminescence; scaled: vehicle 0, proteasome-inhibitor control 100%. activation, % at 10 µM. 200,000 tested, 0.04% active. AID 1203;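 active = activation above the mean across all tested compounds plus 3 SD, cutoff set per campaign, cut at about 5.5% in these data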;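 note: 100% = MG132 at 30 µM as the positive control and 0% = DMSO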
Mdm2 ligase inh: inhibitors of human Mdm2 E3 ubiquitin ligase. Q00987. cell-based MDM2 ubiquitination luciferase reporter, 2 h; 0 = plate control, 100 = twice control, blank-subtracted. signal enhancement, % at 5 µM. 210,000 tested, 0.11% active. AID 1230;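 active = signal enhancement of 30% or more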;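 note: luminescence tracks abundance of the self-degrading MDM2-luciferase fusion protein; higher signal means inhibition of MDM2 E3 ligase activity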
Target sequence (Q00987 whole entry, looked up, the tested form may be a part): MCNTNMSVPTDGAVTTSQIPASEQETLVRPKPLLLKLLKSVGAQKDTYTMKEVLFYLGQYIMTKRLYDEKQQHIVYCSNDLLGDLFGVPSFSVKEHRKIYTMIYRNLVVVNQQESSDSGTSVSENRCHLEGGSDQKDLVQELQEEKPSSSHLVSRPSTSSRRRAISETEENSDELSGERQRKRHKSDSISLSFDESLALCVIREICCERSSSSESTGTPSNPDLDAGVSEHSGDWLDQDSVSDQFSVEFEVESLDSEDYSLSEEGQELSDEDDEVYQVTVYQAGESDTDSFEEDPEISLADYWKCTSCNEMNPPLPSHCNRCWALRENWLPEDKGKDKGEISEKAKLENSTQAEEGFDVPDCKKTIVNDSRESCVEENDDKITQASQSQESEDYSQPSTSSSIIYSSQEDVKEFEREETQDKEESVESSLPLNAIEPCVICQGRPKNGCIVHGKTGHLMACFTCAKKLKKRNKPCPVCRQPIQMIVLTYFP
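System: stable MDM2–luciferase fusion reporter cells / Input: 2000 cells seeded into each well / Schedule: 4 h settle plus 2 h compound, 37 °C / Compound: single-point 5 µM / Buffer or medium: cells held in DMEM / Benchmarks: control and blank well means / Evaluation: percent signal gain over controls, blank-subtracted / Measured by: luciferase luminescence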
S1P3 antagonist: blocks the human S1P3 receptor; AID 485; Q99500; CHO S1P3 NFAT-BLA reporter, FRET fluorescence, antagonist mode; 170,000 tested, 0.27% active; inhibition, % at 4.98 µM;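 active = inhibition above the plate cutoff, the mean inhibition of test wells on that plate plus 3 SD, cut at about 28% in these data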;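 note: cells challenged with S1P at its EC80 of 0.8 µM; blue over green emission ratio from cleaved BLA substrate after 4 h stimulation; 0% = S1P-stimulated wells and 100% = unstimulated DMSO-only wells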
CHOP inhibitor: inhibitors of CHOP induction in ER stress response. CHO-K1 CHOP-promoter luciferase, tunicamycin-induced, 15-18 h. inhibition, % at 10 µM. 220,000 tested, 3.8% active;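 active = compounds that reduced the stress-induced luciferase reporter signal by more than about 70% of percent inhibition, limit read from the data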;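 note: 0% = tunicamycin plus vehicle and 100% = wells without tunicamycin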
Active calls of the source: *; . = no result given. Rows were chosen to be rich in hits. Some 4% of all compounds tested hit in one or more screens of this group.

SMILES	Hsp70 act	Mdm2 ligase inh	S1P3 antagonist	CHOP inhibitor
N#C/C(=C\C1CC2C=CC1C2)c1nc2ccccc2[nH]1 (stereo unspecified)	0	-17	.	19
CN(CC(O)COc1ccccc1F)C1CCCCC1 (stereo unspecified)	0	2	-5	12
O=C(Cn1nnc(-c2ccccc2F)n1)NCc1ccco1	0	-27	6	-8
COc1ccc(C2CC(c3ccccc3)=NN2c2ccc(S(N)(=O)=O)cc2)cc1 (stereo unspecified)	0	-6	-39	6
c1ccc(N2CCN(Cc3ccnc4ccccc34)CC2)cc1	0	-12	19	59
CCCCNC(=O)CC1Nc2ccccc2NC1=O (stereo unspecified)	0	-11	-42	12
CN=C1S/C(=C\c2cc(C)n(-c3ccccc3F)c2C)C(=O)N1C	0	-15	.	96*
Oc1ccccc1Oc1c(F)c(F)nc(N2CCCC2)c1F	0	-1	3	94*
CCOC(=O)c1sc(-c2ccccc2)cc1NC(=O)Nc1ccc([N+](=O)[O-])cc1	0	-6	13	91*
N#Cc1c(N)nc2c(c1-c1ccc(Br)s1)CCCC2	0	-10	2	21
O=C(Nn1nnnc1Nc1ccccc1)C12CC3CC(CC(C3)C1)C2	0	-4	.	94*
Cc1cc(C)n(-c2cc(N3CCN(C(=O)c4ccc(C(C)(C)C)cc4)CC3)ccc2[N+](=O)[O-])n1	0	-1	.	73*
CC1CCc2c(sc(NC(=O)CSc3ncn[nH]3)c2C#N)C1 (stereo unspecified)	.	-41	-13	85*
CCOC(=O)n1c(=O)n(Cc2c(Cl)cccc2Cl)c2ccccc21	0	-13	.	73*
CCN=c1scc(-c2ccc(F)cc2)n1/N=C/c1ccccn1	0	-17	2	5
c1ccc(-c2noc(CSc3nnc(Cc4cccs4)n3-c3ccccc3)n2)cc1	0	-7	-4	14
CCCCCc1cc(=O)oc2c(C(CCN(CC)CC)c3cc(OC)c(OC)c(OC)c3)c(OC)cc(OC)c12 (stereo unspecified)	.	6	.	71*
C=CCSc1nc2ccccc2c(=O)n1Cc1ccccc1	0	-10	-9	87*
C/C(=N\N=C(/N)SC1CC(=O)N(c2ccc(Br)cc2)C1=O)c1cccs1 (stereo unspecified)	0	0	.	87*
COCCn1c(=NC(=O)c2cc(Cl)sc2Cl)sc2cc(S(N)(=O)=O)ccc21	0	-6	2	81*
N#Cc1ccsc1NC(=O)CN1CCN(Cc2ccccc2)CC1	0	-10	-12	5
COCCNC(=O)c1cccc(Nc2nc(-c3ccccc3)c3cc(Cl)ccc3n2)c1	0	-18	1	82*
COc1ccc2nc(NC(=O)c3sc4nc(C)cc(C)c4c3N)sc2c1	.	.	-1	74*
CCCN(CCC)S(=O)(=O)c1ccc(C(=O)Nc2nnc(-c3cc(OC)cc(OC)c3)o2)cc1	0	-1	7	85*
Cc1csc(NC(=O)C2CCCN(S(=O)(=O)c3ccc(Br)s3)C2)n1 (stereo unspecified)	0	-47	.	70*
SMILES	Hsp70 act	Mdm2 ligase inh	S1P3 antagonist	CHOP inhibitor
CC1CCC(C(C)C)C(OC(=O)COC(=O)c2ccc(N)cc2)C1 (stereo unspecified)	0	-9	-13	84*
Cc1c(NC(=O)c2ccc3c(c2)OCO3)c(=O)n(-c2ccccc2)n1C	0	-10	.	-6
C=CC(=O)NC1CC2CCC1(C)C2(C)C (stereo unspecified)	.	-11	-7	-6
Cc1cc(C(=O)N/N=C/c2cc(Br)cc(Br)c2OC(=O)c2cccc(F)c2)n[nH]1	0	-18	-13	92*
CCOc1cc(/C=N/N=C(N)N)ccc1OCc1ccc(Cl)cc1	0	-5	-4	108*
c1ccc(-c2noc(CSc3nnnn3-c3ccccc3)n2)cc1	0	-4	0	49
COc1nc(OC)nc(Oc2ccc([N+](=O)[O-])cc2Cl)n1	0	2	5	19
COc1ccc(CNc2nc(-c3cccnc3)nn2C(=O)CC(C)C)cc1	0	-12	14	84*
CCCCNC(=O)C1CCN(S(=O)(=O)N2CCOCC2)CC1	0	-17	13	-14
COc1cc(NC(=O)c2ccco2)c(OC)cc1NC(=O)Nc1ccc(Cl)cc1	0	-15	18	-14
O=C(NCCC1=CCCCC1)C1CCC(CNc2nc(=S)[nH]c3ccccc23)CC1 (stereo unspecified)	0	-1	12	94*
CSc1ccccc1NC(=O)C1CC(c2ccccc2O)=NO1 (stereo unspecified)	0	-23	82*	9
CCCCOC(=O)Nc1ccc(C(=O)OCCC)cc1	1	0	8	86*
O=C1/C(=C\c2cccnc2)CCc2ccccc21	0	-15	.	-18
Clc1ccc(CN2CCCCCCC2)cc1Cl	0	-3	.	79*
Cc1cc(C)n2nc(/C(C#N)=C/c3ccccn3)c(C#N)c2n1	0	-2	-9	-198
CCC(=O)N1c2ccccc2-c2nnc(SC)nc2OC1c1ccc(OC)c(OC)c1 (stereo unspecified)	0	-9	-6	-3
Nc1c(S(=O)(=O)c2cccs2)c2nc3ccccc3nc2n1/N=C/c1cccc(O)c1	0	-10	-44	89*
Cc1ccccc1OCC(O)CN1CCN(CCN2C(=O)c3cccc4cccc(c34)C2=O)CC1 (stereo unspecified)	-1	-6	5	33
CCC1(C)CC(CCNS(=O)(=O)c2ccc(C)cc2)(c2ccc(C)cc2)CCO1 (stereo unspecified)	0	-5	.	73*
CCCCc1nc(Cl)c(C#N)c2c1CCC2	.	-19	13	19
Cc1ccc(OCC(O)C(C)NC(C)C)c2c1CCC2 (stereo unspecified)	.	.	.	-4
O=C(c1ccccc1)c1ccc2nc(-c3ccco3)c(-c3ccco3)nc2c1	0	-12	-7	72*
CN(C)C(=O)N1CCC(C(=O)NCc2ccc(F)cc2Cl)CC1	0	-3	-3	21
CCCn1c(O)c(C=Nc2ccccc2)sc1=S	0	-5	5	87*
CCOC(=O)c1sc(=S)n(C)c1NC(=O)c1ccccc1C	-1	-2	-16	-5
C=CCn1c(=NC(=O)c2ccco2)sc2cc(C(=O)OC)ccc21	0	-12	-20	80*
COc1cccc(C(c2sc3nc(C)nn3c2O)N2CCc3ccccc3C2)c1 (stereo unspecified)	0	-12	-9	33
CCCCCOC(=O)Nc1nnc(CCCCC)s1	0	-9	.	95*
Cn1c(=O)c([N+](=O)[O-])c(NCCCn2ccnc2)c2ccccc21	.	-10	-8	11
